Common to all, as to format: functional, cell-based
One assay has as its system A549. The experiment in a line: Antiproliferative activity against human A549 cells after 3 days by sulforhodamine B assay. To be noted: A549, 72 h. Put shortly: (§1)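 Cells from a university core cell-culture facility, grown in DMEM with 10% heat-inactivated FBS, penicillin-streptomycin and 2 mM L-glutamine at 37 °C, 5% CO2, 90% humidity. Seeded at 1 × 10^4 cells/cm2 in quadruplicate, treated after 24 h with increasing concentrations. Fixed in cold 10% TCA, stained with 0.4% sulforhodamine in 1% HOAc, solubilized in 10 mM Tris pH 10.5, OD 492 nm. IC50 by linear interpolation of semilog curves; mean ± SEM, four determinations.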
For orientation: The SRB assay estimates cell density from bound dye.

The subject of a further assay is MCF7. The experiment in a line: Antiproliferative activity against human MCF7 cells after 3 days by sulforhodamine B assay. The note with it: MCF7, 72 h. Put shortly: as §1
The next assay relates to T84. The experiment in a line: Antiproliferative activity against human T84 cells after 3 days by sulforhodamine B assay. To be noted: T84, 72 h. Put shortly:
as §1

Each structure is given as a SMILES string.

The IC50 is the concentration that gives 50% inhibition. Low readings indicate inhibition by little substance, high ones a need for much substance. In the case of `CC(=O)OC[C@H]1C2=C(C(=O)C(Br)=C(C(C)C)C2=O)[C@@]2(C)CCC[C@@](C)(COC(C)=O)[C@H]12`, the IC50 with A549 came to 1.1 µM; with MCF7, 1.8 µM; in the assay on T84, 1.6 µM.
With `CC(C)C1=C(O)C(=O)C2=C(C1=O)[C@H](CO)[C@H]1C(C)(C)CCC[C@]21C`, the IC50 was determined as 43.6 µM in the assay with A549, 39.9 µM in the assay with MCF7 and 35.3 µM with T84.
For the compound `CC(=O)OC[C@H]1C2=C(C(=O)C=C(C(C)C)C2=O)[C@@]2(C)CCCC(C)(C)[C@H]12`, the IC50 is 21.1 µM with A549, 13.6 µM with MCF7 and 28.8 µM with T84.
For `COC(=O)[C@]1(C)CCC[C@]2(C)C3=C(C(=O)C(C(C)C)=C(OC)C3=O)[C@H](CO)[C@@H]12` the same measures were 22.9 µM, 10 µM and 31.4 µM.
For the compound `C=C1C2=C(C(=O)C(OC)=C(C(C)C)C2=O)[C@@]2(C)CCCC(C)(C)C12O` (some centres undefined), the IC50 with A549 was found to be 23.8 µM; with MCF7, 12.6 µM; in the assay on T84, 24.9 µM.
For `CC(C)C1=C(Br)C(=O)C2=C(C[C@H]3C(C)(C)CCC[C@]23C)C1=O` the same measures were 11.8 µM, 2.2 µM and 3.2 µM.
For `C=C1C2=C(C(=O)C(OC)=C(C(C)C)C2=O)[C@@]2(C)CCC[C@@](C)(C(=O)OC)[C@H]12` the same measures were 19.7 µM, 17 µM and 15.7 µM.
For `CC(C)C1=C(O)C(=O)[C@]23O[C@@]2(C1=O)[C@H](CO)[C@H]1C(C)(C)CCC[C@@]13C` the same measures were 19.2 µM, 17.1 µM and 17.1 µM.
Turning to `CC(C)C1=C(Br)C(=O)C2=C(C=C3C(C)(C)CCC[C@@]32C)C1=O`, the IC50 is 22.1 µM with A549, 3.2 µM in the assay with MCF7 and 6.2 µM in the assay on T84.
For `COC(=O)[C@]1(C)CCC[C@]2(C)C3=C(C(=O)C(C(C)C)=C(O)C3=O)[C@H](CO)[C@@H]12` the same measures were 8.6 µM, 32.1 µM and 23.2 µM.
For `CC(=O)OC[C@H]1c2c(O)c(C(C)C)cc(O)c2[C@@]2(C)CCCC(C)(C)[C@H]12` the same measures were 19.4 µM, 36.1 µM and 25 µM.
For `CC(C)C1=CC(=O)C2=C(C=C3C(C)(C)CCC[C@@]32C)C1=O` the same measures were 15 µM, 7.1 µM and 8.6 µM.
With `CC(C)C1=CC(=O)C2=C(C1=O)[C@H](CO)[C@H]1C(C)(C)CCC[C@]21C`, the IC50 stood at 12.5 µM with A549, 15.7 µM in the assay on MCF7 and 18 µM in the assay on T84.
For `COC(=O)[C@]1(C)CCC[C@]2(C)C3=C(C(=O)C(C(C)C)=C(OC)C3=O)[C@H](C=O)[C@@H]12` the same measures were 12.1 µM, 11.4 µM and 12.8 µM.
For `CC(=O)OC[C@H]1C2=C(C(=O)C(Br)=C(C(C)C)C2=O)[C@@]2(C)CCCC(C)(C)[C@H]12` the same measures were 29.7 µM, 4 µM and 29.5 µM.
On to `C=C1C2=C(C(=O)C(OC)=C(C(C)C)C2=O)[C@@]2(C)CCCC(C)(C)[C@H]12`, for which the IC50 in the assay on A549 was found to be 30.9 µM; in the assay on MCF7, 12.4 µM; with T84 it was 32.3 µM.
In the case of `COC(=O)[C@]1(C)CCC[C@]2(C)C3=C(C(=O)C(C(C)C)=C(Br)C3=O)[C@H](COC(C)=O)[C@@H]12`, the results for the IC50 in the assay on A549, with MCF7 and in the assay with T84 were 2.4 µM, 2.4 µM and 2.9 µM, respectively.
For the compound `C=C1[C@H]2C(C)(C)CCC[C@]2(C)C2(O)C(=O)C(OC)=C(C(C)C)C(=O)C12O` (some centres undefined), the values for the IC50 with A549, in the assay with MCF7 and with T84 were 27.2 µM, 36.4 µM and 36.3 µM, respectively.
With `C=C1C2=C(C(=O)C(Br)=C(C(C)C)C2=O)[C@@]2(C)CCCC(C)(C)[C@H]12`, the IC50 in the assay on MCF7 came out at 1.3 µM; in the assay on T84 it was 9.6 µM.
In the case of `CC(C)C1=CC(=O)C2=C(C[C@H]3C(C)(C)CCC[C@]23C)C1=O`, the IC50 is 30.3 µM in the assay on A549, 16.1 µM in the assay on MCF7 and 6 µM in the assay on T84.
For `C=C1C2=C(C(=O)C(Br)=C(C(C)C)C2=O)[C@@]2(C)CCCC(C)(C)C12O` (some centres undefined) the same measures were 1.5 µM, 1 µM and 5.2 µM.
For `CC(C)C1=C(Br)C(=O)C2=C(C1=O)[C@H](CO)[C@H]1C(C)(C)CCC[C@]21C` the same measures were 12.2 µM, 2.1 µM and 6.7 µM.
For `COC1=C(C(C)C)C(=O)C2=C(C1=O)[C@@]1(C)CCCC(C)(C)[C@@H]1C2` [TAIWANIAQUINONE G] the same measures were 30.5 µM, 16.8 µM and 14.1 µM.
Take `COC1=C(C(C)C)C(=O)C2=C(C1=O)[C@@]1(C)CCCC(C)(C)[C@@H]1[C@H]2C=O` [TAIWANIAQUINONE]: the IC50 in the assay on A549 came to 10.1 µM; in the assay with MCF7, 15.4 µM; with T84, 11.9 µM.
In the case of `CC(C)C1=C(O)C(=O)C2=C(C1=O)[C@H](C=O)[C@H]1C(C)(C)CCC[C@]21C` [TAIWANIQUINONE A], the IC50 in the assay with A549 was found to be 25.1 µM; in the assay on MCF7 it was 28.6 µM; in the assay on T84 it was 30.9 µM.

These data come from ChEMBL document CHEMBL4038267, “Antiproliferative Activity of Natural Taiwaniaquinoids and Related Compounds” (J Nat Prod, 2017).
